Data taken from ChEMBL document CHEMBL4229344 (Eur J Med Chem, 2018).

Legend:
[1] = target: Inhibitor of nuclear factor kappa-B kinase subunit alpha (Homo sapiens) (UniProt O15111); test: Binding affinity to wild-type human full length IKK-alpha (M1 to E745 residues) expressed in mammalian expression system assessed as residual binding level at 1 uM by Kinomescan method relative to control
Method in brief: (§1)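 Single-concentration (1 μM) competition-binding screen run by KINOMEscan against a panel of 468 purified kinases and mutants. The read-out is the relative binding activity of the test compound to each kinase.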

[2] = target: Phosphatidylinositol 4-phosphate 3-kinase C2 domain-containing subunit beta (Homo sapiens) (UniProt O00750); test: Binding affinity to wild-type human partial length PIK3C2B (M1 to L1634 residues) expressed in mammalian expression system assessed as residual binding level at 1 uM by Kinomescan method relative to control
[3] = target: Myosin light chain kinase family member 4 (Homo sapiens) (UniProt Q86YV6); test: Binding affinity to wild-type human partial length MYLK4 (V79 to S380 residues) expressed in bacterial expression system assessed as residual binding level at 1 uM by Kinomescan method relative to control
[4] = target: Cyclin-dependent kinase 4 (Homo sapiens) (UniProt P11802); test: Binding affinity to wild-type human full length CDK4 (M1 to E303 residues) expressed in mammalian expression system assessed as residual binding level at 1 uM by Kinomescan method relative to control; method in brief: as §1
[5] = target: Tyrosine-protein kinase Blk (Homo sapiens) (UniProt P51451); test: Binding affinity to wild-type human partial length BLK (G211 to L503 residues) expressed in bacterial expression system assessed as residual binding level at 1 uM by Kinomescan method relative to control
Method in brief: (§2)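 Single-concentration KINOMEscan (DiscoverX) binding screen at 1 μM against a panel of 468 purified kinases and mutants. The read-out is binding relative to control.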

[6] = target: Serine/threonine-protein kinase ULK2 (Homo sapiens) (UniProt Q8IYT8); test: Binding affinity to wild-type human partial length ULK2 (M1 to S301 residues) expressed in mammalian expression system assessed as residual binding level at 1 uM by Kinomescan method relative to control
Method in brief: (§3)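 KINOMEscan competition binding against a panel of 468 purified kinases/mutants, compound tested at 1 μM; readout is relative binding activity versus control.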

EOL1 [7] = test: Antitumor activity against human EOL-1 cells xenografted in nu/nu mouse assessed as tumor growth inhibition at 50 mg/kg/day, ip; assay type: functional; settings: read-out: TGI
Method in brief: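 Female nu/nu mice (6 weeks) given subcutaneous right-flank injection of 5 million EOL-1 cells in PBS/Matrigel 1:1. At 200–400 mm3 tumors, randomized to groups of 6 and dosed daily i.p. for 14 days at 25, 50 or 100 mg/kg/d in 0.5% methylcellulose/0.4% Tween80. Tumor volume = W²×L/2, measured daily.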

[8] = target: Mitogen-activated protein kinase 11 (Homo sapiens) (UniProt Q15759); test: Binding affinity to wild-type human full length p38-beta (M1 to Q364 residues) expressed in bacterial expression system assessed as residual binding level at 1 uM by Kinomescan method relative to control; method in brief: as §2
[9] = target: Cyclin-dependent kinase 19 (Homo sapiens) (UniProt Q9BWU1); test: Binding affinity to wild-type human partial length CDK11 (M1 to N360 residues) expressed in bacterial expression system assessed as residual binding level at 1 uM by Kinomescan method relative to control
Method in brief: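 Kinome-wide competition binding screen against a panel of 468 purified kinases/mutants, with the test compound at a single concentration of 1 μM. Read-out is the relative binding activity of each kinase in the presence of compound.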

[10] = target: Casein kinase I isoform epsilon (Homo sapiens) (UniProt P49674); test: Binding affinity to wild-type human full length CSNK1E (M1 to K416 residues) expressed in bacterial expression system assessed as residual binding level at 1 uM by Kinomescan method relative to control; method in brief: as §1
[11] = target: Serine/threonine-protein kinase tousled-like 1 (Homo sapiens) (UniProt Q9UKI8); test: Binding affinity to wild-type human partial length TLK1 (K447 to A754 residues) expressed in bacterial expression system assessed as residual binding level at 1 uM by Kinomescan method relative to control
[12] = target: Ribosomal protein S6 kinase alpha-4 (Homo sapiens) (UniProt O75676); test: Binding affinity to wild-type human partial length N-terminal RPS6KA4 kinase domain 1 expressed in bacterial expression system assessed as residual binding level at 1 uM by Kinomescan method relative to control
EOL1 [13] = test: Antitumor activity against human EOL-1 cells engrafted in ip dosed NOD-SCID mouse assessed as reduction of cell density in bone marrow administered 3 weeks post cell inoculation by FACS analysis; assay type: functional, organism-based
Method in brief: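 Daily i.p. dosing started 3 weeks after inoculation at 7.5, 15 or 30 mg/kg/day. Mice monitored daily and euthanized when moribund or at hind-limb paralysis. Bone marrow cells, after red-cell lysis, stained with PE anti-HLA-ABC and counted by flow cytometry.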

[14] = tested on: Epidermal growth factor receptor (Homo sapiens), P00533 [L861Q]; test: Binding affinity to human partial length EGFR L861Q mutant (R669 to V1011 residues) expressed in bacterial expression system assessed as residual binding level at 1 uM by Kinomescan method relative to control
Method in brief: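 Kinome-wide single-concentration binding screen (KINOMEscan) at 1 μM against a panel of 468 purified kinases and mutants. Read-out is relative binding of each kinase compared with control. Selectivity across the panel was summarised as an S(10) score.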

[15] = target: Serine/threonine-protein kinase PAK 2 (Homo sapiens) (UniProt Q13177); test: Binding affinity to wild-type human partial length PAK2 (P151 to R525 residues) expressed in bacterial expression system assessed as residual binding level at 1 uM by Kinomescan method relative to control; method in brief: as §3
[16] = target: Fibroblast growth factor receptor 1 (Homo sapiens) (UniProt P11362); test: Binding affinity to wild-type human partial length FGFR1 (P357 to V669 residues) expressed in bacterial expression system assessed as residual binding level at 1 uM by Kinomescan method relative to control
[17] = target: Serine/threonine-protein kinase PLK4 (Homo sapiens) (UniProt O00444); test: Binding affinity to wild-type human partial length PLK4 (M1 to S273 residues) expressed in mammalian expression system assessed as residual binding level at 1 uM by Kinomescan method relative to control
[18] = target: Serine/threonine-protein kinase mTOR (Homo sapiens) (UniProt P42345); test: Binding affinity to wild-type human partial length MTOR (L1382 to W2549 residues) expressed in mammalian expression system assessed as residual binding level at 1 uM by Kinomescan method relative to control
[19] = target: Serine/threonine-protein kinase 3 (Homo sapiens) (UniProt Q13188); test: Binding affinity to wild-type human partial length MST2 (D17 to E318 residues) expressed in bacterial expression system assessed as residual binding level at 1 uM by Kinomescan method relative to control
[20] = target: Atypical kinase COQ8B, mitochondrial (Homo sapiens) (UniProt Q96D53); test: Binding affinity to wild-type human full length ADCK4 (M1 to S544 residues) expressed in bacterial expression system assessed as residual binding level at 1 uM by Kinomescan method relative to control
Method in brief: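 KINOMEscan competition binding against 468 purified kinases/mutants, test compound at 1 µM; residual binding relative to control.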

Myosin light chain kinase family member 4 (Homo sapiens), sequence (Q86YV6 whole entry, the tested form may be a part): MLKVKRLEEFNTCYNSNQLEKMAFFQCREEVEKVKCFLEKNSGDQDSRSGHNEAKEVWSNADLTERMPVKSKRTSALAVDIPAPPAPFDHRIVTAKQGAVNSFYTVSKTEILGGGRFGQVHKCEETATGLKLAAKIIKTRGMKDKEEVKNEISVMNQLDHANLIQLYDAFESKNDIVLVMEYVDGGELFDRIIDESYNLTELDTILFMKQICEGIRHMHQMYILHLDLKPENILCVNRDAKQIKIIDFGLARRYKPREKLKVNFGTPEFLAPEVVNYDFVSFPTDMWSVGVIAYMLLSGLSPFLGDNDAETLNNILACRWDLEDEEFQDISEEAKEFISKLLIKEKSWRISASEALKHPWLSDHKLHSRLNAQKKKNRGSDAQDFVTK
Cyclin-dependent kinase 4 (Homo sapiens), sequence (P11802 whole entry, the tested form may be a part): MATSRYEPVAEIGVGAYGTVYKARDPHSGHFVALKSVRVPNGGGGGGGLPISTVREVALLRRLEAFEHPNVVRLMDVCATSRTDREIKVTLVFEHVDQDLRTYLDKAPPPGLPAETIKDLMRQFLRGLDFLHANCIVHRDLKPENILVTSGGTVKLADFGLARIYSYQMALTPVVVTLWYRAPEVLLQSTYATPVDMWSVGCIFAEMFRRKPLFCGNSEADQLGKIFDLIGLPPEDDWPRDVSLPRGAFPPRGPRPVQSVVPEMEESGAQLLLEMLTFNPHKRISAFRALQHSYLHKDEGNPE
Serine/threonine-protein kinase 3 (Homo sapiens), sequence (Q13188 whole entry, the tested form may be a part): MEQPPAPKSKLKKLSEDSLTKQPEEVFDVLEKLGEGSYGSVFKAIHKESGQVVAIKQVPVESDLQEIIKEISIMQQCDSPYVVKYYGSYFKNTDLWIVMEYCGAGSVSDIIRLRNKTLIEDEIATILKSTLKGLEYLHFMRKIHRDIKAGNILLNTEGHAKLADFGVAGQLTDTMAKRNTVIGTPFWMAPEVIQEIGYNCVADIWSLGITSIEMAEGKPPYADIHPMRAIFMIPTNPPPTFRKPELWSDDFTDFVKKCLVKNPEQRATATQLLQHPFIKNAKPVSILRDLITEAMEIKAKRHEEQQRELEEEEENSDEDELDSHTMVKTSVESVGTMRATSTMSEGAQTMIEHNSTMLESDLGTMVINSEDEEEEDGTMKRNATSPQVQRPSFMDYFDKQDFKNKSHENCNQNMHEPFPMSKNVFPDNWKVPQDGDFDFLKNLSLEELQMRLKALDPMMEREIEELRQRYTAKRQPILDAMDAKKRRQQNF
Serine/threonine-protein kinase tousled-like 1 (Homo sapiens), sequence (Q9UKI8 whole entry, the tested form may be a part): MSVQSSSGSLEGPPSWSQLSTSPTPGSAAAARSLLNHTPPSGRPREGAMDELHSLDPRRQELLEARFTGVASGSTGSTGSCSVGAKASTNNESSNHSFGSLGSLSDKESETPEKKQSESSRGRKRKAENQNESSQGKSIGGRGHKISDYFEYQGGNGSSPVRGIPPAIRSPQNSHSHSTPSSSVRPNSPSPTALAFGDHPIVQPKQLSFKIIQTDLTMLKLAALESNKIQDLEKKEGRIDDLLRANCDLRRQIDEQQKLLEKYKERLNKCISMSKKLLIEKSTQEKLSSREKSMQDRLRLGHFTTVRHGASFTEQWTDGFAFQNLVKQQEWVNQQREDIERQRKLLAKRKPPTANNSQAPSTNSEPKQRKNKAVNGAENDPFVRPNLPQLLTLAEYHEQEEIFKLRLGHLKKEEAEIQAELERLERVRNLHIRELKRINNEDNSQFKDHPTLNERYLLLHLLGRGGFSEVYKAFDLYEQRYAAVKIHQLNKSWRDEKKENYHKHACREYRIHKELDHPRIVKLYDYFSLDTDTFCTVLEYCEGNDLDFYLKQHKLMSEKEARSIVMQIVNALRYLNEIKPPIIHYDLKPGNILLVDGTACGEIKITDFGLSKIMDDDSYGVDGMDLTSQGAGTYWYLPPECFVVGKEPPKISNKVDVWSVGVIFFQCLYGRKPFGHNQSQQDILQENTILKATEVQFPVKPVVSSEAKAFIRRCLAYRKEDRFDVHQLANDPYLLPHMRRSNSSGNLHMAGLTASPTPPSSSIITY
Serine/threonine-protein kinase PAK 2 (Homo sapiens), sequence (Q13177 whole entry, the tested form may be a part): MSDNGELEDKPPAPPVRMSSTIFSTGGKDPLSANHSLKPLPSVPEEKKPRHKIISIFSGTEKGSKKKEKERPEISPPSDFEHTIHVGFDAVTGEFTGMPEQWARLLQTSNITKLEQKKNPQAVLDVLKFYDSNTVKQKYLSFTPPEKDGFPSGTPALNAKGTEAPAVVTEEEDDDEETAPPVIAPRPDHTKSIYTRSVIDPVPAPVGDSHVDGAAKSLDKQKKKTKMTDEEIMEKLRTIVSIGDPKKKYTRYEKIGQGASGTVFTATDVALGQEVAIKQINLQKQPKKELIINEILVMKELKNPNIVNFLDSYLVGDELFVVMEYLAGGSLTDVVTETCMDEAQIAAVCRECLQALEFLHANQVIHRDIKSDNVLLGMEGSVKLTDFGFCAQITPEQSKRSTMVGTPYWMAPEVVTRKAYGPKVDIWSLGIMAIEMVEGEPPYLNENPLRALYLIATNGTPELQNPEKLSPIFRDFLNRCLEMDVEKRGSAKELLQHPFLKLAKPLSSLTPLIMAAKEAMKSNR
Casein kinase I isoform epsilon (Homo sapiens), sequence (P49674 whole entry, looked up, the tested form may be a part, canonical isoform): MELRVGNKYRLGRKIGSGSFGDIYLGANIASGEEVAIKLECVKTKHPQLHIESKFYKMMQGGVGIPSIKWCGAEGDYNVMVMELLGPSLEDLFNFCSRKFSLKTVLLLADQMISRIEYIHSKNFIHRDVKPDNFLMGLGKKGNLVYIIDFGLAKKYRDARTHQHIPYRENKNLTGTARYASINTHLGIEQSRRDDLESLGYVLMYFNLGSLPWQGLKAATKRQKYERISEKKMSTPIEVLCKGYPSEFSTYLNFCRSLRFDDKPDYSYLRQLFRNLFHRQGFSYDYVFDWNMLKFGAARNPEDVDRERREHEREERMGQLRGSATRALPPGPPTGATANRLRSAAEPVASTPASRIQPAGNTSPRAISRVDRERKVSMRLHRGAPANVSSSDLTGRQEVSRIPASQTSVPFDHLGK
Serine/threonine-protein kinase ULK2 (Homo sapiens), sequence (Q8IYT8 whole entry, the tested form may be a part): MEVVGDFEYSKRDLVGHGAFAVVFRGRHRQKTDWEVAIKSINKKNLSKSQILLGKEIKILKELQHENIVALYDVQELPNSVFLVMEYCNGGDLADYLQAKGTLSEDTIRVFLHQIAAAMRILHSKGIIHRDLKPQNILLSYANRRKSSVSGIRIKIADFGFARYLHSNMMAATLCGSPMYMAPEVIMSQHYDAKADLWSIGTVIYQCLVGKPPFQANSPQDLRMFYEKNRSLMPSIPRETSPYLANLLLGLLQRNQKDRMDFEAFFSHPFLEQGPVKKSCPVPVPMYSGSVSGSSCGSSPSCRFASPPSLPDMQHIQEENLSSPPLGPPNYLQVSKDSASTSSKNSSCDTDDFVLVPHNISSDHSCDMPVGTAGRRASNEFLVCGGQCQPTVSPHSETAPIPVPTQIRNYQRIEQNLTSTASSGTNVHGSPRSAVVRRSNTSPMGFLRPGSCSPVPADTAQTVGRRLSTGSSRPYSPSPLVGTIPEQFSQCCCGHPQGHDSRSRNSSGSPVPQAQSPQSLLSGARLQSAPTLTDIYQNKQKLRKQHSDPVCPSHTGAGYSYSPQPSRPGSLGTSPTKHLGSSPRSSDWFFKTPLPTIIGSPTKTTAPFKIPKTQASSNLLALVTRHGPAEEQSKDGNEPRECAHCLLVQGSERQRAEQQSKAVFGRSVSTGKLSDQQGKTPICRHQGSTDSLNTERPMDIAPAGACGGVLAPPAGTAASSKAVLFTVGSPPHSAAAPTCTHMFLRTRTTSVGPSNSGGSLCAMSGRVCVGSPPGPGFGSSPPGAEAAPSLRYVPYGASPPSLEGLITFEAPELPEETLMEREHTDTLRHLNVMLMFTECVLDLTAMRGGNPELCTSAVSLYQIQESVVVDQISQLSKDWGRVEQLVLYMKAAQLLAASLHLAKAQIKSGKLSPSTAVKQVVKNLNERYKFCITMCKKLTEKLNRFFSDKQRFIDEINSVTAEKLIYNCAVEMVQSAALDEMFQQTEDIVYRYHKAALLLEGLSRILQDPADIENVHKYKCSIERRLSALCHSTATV
Serine/threonine-protein kinase PLK4 (Homo sapiens), sequence (O00444 whole entry, the tested form may be a part): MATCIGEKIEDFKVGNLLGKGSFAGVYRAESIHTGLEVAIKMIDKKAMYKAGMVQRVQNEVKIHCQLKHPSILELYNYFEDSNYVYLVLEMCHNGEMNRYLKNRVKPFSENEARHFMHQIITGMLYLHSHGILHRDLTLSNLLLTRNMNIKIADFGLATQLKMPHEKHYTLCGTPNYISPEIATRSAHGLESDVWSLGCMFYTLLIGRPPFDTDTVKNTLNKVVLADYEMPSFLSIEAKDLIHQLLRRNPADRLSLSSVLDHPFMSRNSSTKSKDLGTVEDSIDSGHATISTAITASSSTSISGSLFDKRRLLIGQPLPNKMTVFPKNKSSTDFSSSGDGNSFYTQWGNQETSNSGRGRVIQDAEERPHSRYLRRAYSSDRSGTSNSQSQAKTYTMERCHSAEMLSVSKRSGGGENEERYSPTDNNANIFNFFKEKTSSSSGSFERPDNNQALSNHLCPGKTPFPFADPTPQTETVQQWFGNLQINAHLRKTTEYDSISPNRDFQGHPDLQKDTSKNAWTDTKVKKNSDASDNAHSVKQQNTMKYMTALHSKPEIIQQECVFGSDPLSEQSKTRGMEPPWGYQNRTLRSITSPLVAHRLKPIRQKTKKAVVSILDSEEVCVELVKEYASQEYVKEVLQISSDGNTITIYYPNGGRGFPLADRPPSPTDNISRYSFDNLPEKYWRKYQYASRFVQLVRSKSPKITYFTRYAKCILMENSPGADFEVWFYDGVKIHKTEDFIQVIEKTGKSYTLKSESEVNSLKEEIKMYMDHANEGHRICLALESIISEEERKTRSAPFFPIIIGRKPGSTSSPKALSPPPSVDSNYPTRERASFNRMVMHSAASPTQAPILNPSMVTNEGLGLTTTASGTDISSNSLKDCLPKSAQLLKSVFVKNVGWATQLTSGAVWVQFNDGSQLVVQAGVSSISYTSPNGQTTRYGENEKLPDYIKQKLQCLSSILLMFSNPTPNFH

Cc1ccc(NC(=O)c2ccc(CN(CCN(C)C)C(=O)c3cccnc3)cc2)cc1Nc1nccc(-c2cccnc2)n1
Activity [1]: 95% | Activity [2]: 97% | Activity [3]: 76% | Activity [4]: 100% | Activity [5]: 95% | Activity [6]: 84% | inhibition in vivo at 50 mg/kg/day (EOL1 [7]): 95.4% | Activity [8]: 100% | Activity [9]: 82% | Activity [10]: 97% | Activity [11]: 100% | Activity [12]: 82% | Activity (EOL1 [13]): Dose-dependent effect | Activity [14]: 99% | Activity [15]: 82% | Activity [16]: 98% | Activity [17]: 88% | Activity [18]: 100% | Activity [19]: 100% | Activity [20]: 94%
